High-throughput results from PubChem BioAssay.
NF-kB neuron act: activators of NF-kB expression in neurons, primary screen, cell-based, HTS. 190,000 compounds, 1.6% hits. fold change at 12.5 µM. human neuronal cells, NF-kB reporter expression; hits give high values; in the data active means fold change above about 3.3
STAT1 activator: STAT1 signaling activators, primary screen, cell-based, HTS, luciferase reporter | NIH 3T3 STAT1-luciferase reporter, IFN-gamma, luminescence; 100% = IFN-gamma alone, no compound | activation (% of control), % at 5.5 µM | 200,000 compounds, 2.6% hits | AID 932, 2007;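 active means activation above the screen-wide mean activation plus 3 SD, cut at about 130% in these data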
STAT3 inh: IL-6 driven STAT3 reporter inhibitors, primary screen, U3A cells, luciferase, luminescence, MLSCN library; 190,000 compounds, 0.89% hits; IL-6 STAT3-luciferase reporter; host cell line lacks STAT1; inhibition, % at 5.5 µM; AID 862, 2007;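 active means inhibition above the mean inhibition across all screened compounds plus 3 SD, cut at about 44% in these data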
STAT1 inh: STAT1 signaling inhibitors, primary screen, cell-based, HTS, luciferase reporter | NIH 3T3 STAT1-luciferase reporter, IFN-gamma, luminescence | inhibition, % at 5.5 µM | 200,000 compounds, 0.35% hits;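 active means inhibition above a set limit, the mean inhibition across all tested compounds plus 3 SD, cut at about 34% in these data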
STAT3 act: IL-6 driven STAT3 reporter potentiators, primary screen, U3A cells, luciferase, luminescence, MLSCN library. IL-6 STAT3-luciferase reporter; 100% = signal with IL-6 EC80 alone. 190,000 compounds, 0.91% hits. activation (% of control), % at 5.6 µM;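 active means activation above the screen-wide mean of compound activation plus 3 SD, cut at about 130% in these data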
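system = STAT3-luciferase reporter U3A cells | reagent = IL-6 stimulus at 33 ng/mL final | timing = 1 h compound pre-exposure, 6 h IL-6 stimulation, 37 °C | measured by = luminescence | evaluation = % activation versus median of IL-6-stimulated wells | control set = IL-6-only wells as 100% reference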
APP 5'UTR act: activators of APP 5'UTR luciferase reporter, primary screen, SH-SY5Y cells; SH-SY5Y APP 5'UTR luciferase reporter, luminescence; zero percent = DMSO vehicle wells; activation, % at 2 µM; 190,000 compounds, 1% hits;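 active means activation above a set limit, based on mean plus 3 SD of controls, cut at about 140% in these data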
A number is an active result; . = inactive; / = no result given. Most compounds without a hit are left out; they make up all but 4.9% or so of the library.

SMILES | NF-kB neuron act | STAT1 activator | STAT3 inh | STAT1 inh | STAT3 act | APP 5'UTR act
c1ccc(CCNc2nc(-c3ccccn3)cs2)cc1 | 4.1 | 142 | . | . | . | .
Cc1ccccc1Nc1nc(N)nc(COC(=O)c2ccccc2)n1 | . | . | . | . | . | .
CCNc1nc(NC(N)=S)nc(NC(C)(C)C)n1 | . | . | . | . | . | .
Brc1ccc(-c2csc(/N=C/N3CCCC3)n2)cc1 | . | 132 | . | . | . | .
C/C(=N\N=C\c1ccccc1F)c1nnn(-c2nonc2N)c1C | . | 142 | . | . | . | .
C(=C\c1nc2ccccc2[nH]1)/c1ccccc1 | . | . | 82 | 43 | . | 192
O=C(COc1ccc(F)cc1)N1CCC(c2ccccc2)C1 (stereo not drawn) | . | 136 | . | . | . | .
CCOC(=O)N1CCN(C(=O)CCCOc2ccccc2)CC1 | . | . | . | . | . | .
CS(=O)(=O)N1CCc2cc(C(=O)NC3CC3)ccc21 | . | . | . | . | . | .
Cc1ccc(C(=O)O/N=C(\N)c2cccc([N+](=O)[O-])c2)cc1 | 3.8 | 147 | . | . | . | 158
CC(=O)N1CCc2cc(N=NC3=C(O)CC(C)(C)CC3=O)ccc21 | . | 132 | . | . | . | .
N#C/C(=C/c1ccc(N2CCOCC2)o1)c1nc2ccccc2[nH]1 | . | 148.7 | . | . | . | 157.9
CCOC(=O)C1=C(O)c2ccccc2C(=O)/C1=C\c1ccc(C)cc1 | . | . | . | . | 134 | .
CC(=O)Nc1ccc(S(=O)(=O)Nc2nc3ccccc3nc2N2CCCCCC2)cc1 | . | . | . | . | . | .
Cc1ccc2sc(NC(=O)CSc3nc(C)cc(C)c3C#N)nc2c1 | 6.5 | . | . | . | . | .
O=[N+]([O-])c1ccc(C2Nc3cccc4cccc(c34)N2)cc1 | . | . | . | . | 134.5 | .
CN(C)/C=C/C(=O)c1cnc(-c2cccc(Cl)c2)s1 | . | 137.5 | . | . | . | .
CN1CCN(Cc2cc(Cl)c3cccnc3c2OC(=O)c2cccs2)CC1 | 13.1 | . | . | . | . | .
Nc1ccc2nc(N3CCOCC3)sc2c1 | . | . | . | . | . | .
c1ccc(Nc2ncnc3c2oc2ccccc23)cc1 | . | 132 | . | . | . | .
O=c1[nH]c(N/N=C/c2ccc(O)cc2)nc2ccccc12 | . | 144 | . | . | . | .
CS(=O)(=O)Cc1nc2ccccc2oc1=O | 4.7 | . | . | . | . | .
N#C/C(=C\c1ccc([N+](=O)[O-])o1)C(=O)Nc1ccc(F)cc1 | . | . | . | . | . | .
N/C(=N\OC(=O)C(c1ccccc1)c1ccccc1)c1ccccn1 | . | . | . | . | . | .
O=C(CN(Cc1cccs1)C(=O)CNS(=O)(=O)c1ccc(Cl)cc1)NCC1CCCO1 (stereo not drawn) | . | . | . | . | . | .
SMILES | NF-kB neuron act | STAT1 activator | STAT3 inh | STAT1 inh | STAT3 act | APP 5'UTR act
COc1ccc(/C=N/NC(=O)C(=O)NCc2cccnc2)cc1 | . | . | . | . | . | .
Cc1occc1C(=O)Nc1ccccc1NC(=O)c1ccoc1C | / | . | . | . | . | .
COc1ccc(NC(=O)c2c(Cl)nc3ccccn23)cc1 | . | 133.9 | . | . | . | .
COc1ccc(-c2nnc(SCC(=O)c3ccc[nH]3)o2)cc1 | 4.7 | . | . | . | . | .
CN1C(CC(=O)c2ccccc2)CCCC1CC(O)c1ccccc1 (stereo not drawn) | . | . | . | . | . | .
COCCn1cc(C(=O)c2cc(Br)ccc2O)cc(C#N)c1=O | . | . | . | . | . | .
Cc1onc(-c2c(Cl)cccc2Cl)c1C(N)=S | . | . | . | . | . | .
Cc1ccc(C)c(NC(=S)Nc2ncccc2C)c1 | . | 132 | . | . | . | .
C/C(=N\NC(=O)c1ccc(Cl)c(Cl)c1)c1ccc(Br)s1 | . | . | . | . | . | .
CCc1ccc(NC(=O)C(=O)NCC2CCCO2)cc1 (stereo not drawn) | . | 131 | . | . | . | .
COC(=O)C1=C(COc2ccc(C=O)cc2OC)NC(=O)NC1c1cc(C)ccc1C (stereo not drawn) | . | . | . | . | . | .
Cc1nnc(SCC(=O)NCC(=O)Nc2ccc(F)c(F)c2F)n1Cc1ccccc1 | . | . | . | . | . | .
O=C(Nc1ccc(CN2CCOCC2)cc1)c1ccccc1F | . | . | . | . | . | .
COc1ccc2cc3c(N)c(C(=O)NCc4ccco4)sc3nc2c1 | . | 137 | . | . | . | .
CCOc1ncccc1C(=O)N1CCN(c2cccc(C)c2C)CC1 | 3.9 | . | . | . | . | .
CC(C)(C)c1cc(N)on1 | . | . | . | . | . | .
Cc1nc(Sc2nnnn2C)c2c3c(sc2n1)CCC3 | 12 | . | . | . | . | .
N#CC1=C(N)Oc2c(oc(CO)cc2=O)C1c1ccsc1 (stereo not drawn) | . | . | . | . | . | .
O=C(NCCc1ccccc1)c1cccnc1 | . | . | . | . | . | .
Cc1c(N=NC2=C(O)CCCC2=O)c(=O)n(-c2ccccc2)n1C | . | . | . | . | . | .
O=C(NCc1ccco1)C1Cc2ccccc2CN1S(=O)(=O)c1ccccc1F (stereo not drawn) | / | . | . | . | . | .
c1ccc(C[n+]2cccc3c4ccccc4ccc32)cc1 | . | . | 59.9 | . | . | .
O=c1c2ccccc2cnn1-c1ccc2ccccc2c1 | 3.4 | 131 | . | . | . | 168
CCCCCOc1ccc(CSc2ncn[nH]2)cc1 | . | . | . | . | . | .
Cc1ccc2nc(SC(C)C(=O)Nc3cccc([N+](=O)[O-])c3)[nH]c2c1 (stereo not drawn) | . | . | . | . | . | .
SMILES | NF-kB neuron act | STAT1 activator | STAT3 inh | STAT1 inh | STAT3 act | APP 5'UTR act
COc1ccc(-c2csc(Nc3ncccc3C)n2)cc1OC | . | 141 | . | . | . | .
Cn1cc(CN2CCc3c([nH]c4ccccc34)C2C(C)(C)C)cn1 (stereo not drawn) | / | . | . | . | . | .
N#C/C(=N\Nc1ccccc1[N+](=O)[O-])C(=N)N1CCCCC1 | 5.6 | 136 | . | . | . | 176
Cc1ccc2nc(-c3ccc(NC(=S)NC(=O)CC(C)C)cc3)sc2c1 | . | . | . | . | . | .
O=C(Cc1ccc([N+](=O)[O-])cc1)Nc1nnc(C2CC2)s1 | . | . | . | . | . | .
O=C(NS(=O)(=O)Oc1cccc(Cl)c1Cl)OC[C@@H]1CCCN2CCCCC12 (stereo partly drawn) | . | . | . | . | . | .
O=C(c1ccc(-c2ccc([N+](=O)[O-])cc2)o1)N1CCCCC1 | 4.8 | . | . | . | . | 180
Oc1ccc(N2CCN(c3ncnc4sc5c(c34)CCC5)CC2)cc1 | 3.4 | . | . | . | . | .
Cc1ccc2nc(SCc3ccc([N+](=O)[O-])cc3)[nH]c2c1 | . | . | . | . | . | .
